# GRK2 aptamer HTS = compounds blocking aptamer binding on GRK2 – biochemical, human GRK2, bead flow cytometry, HTS, primary screen. FAM-aptamer displacement from GRK2. Beta-adrenergic receptor kinase 1 (Homo sapiens), P25098. AID 488847, 2010. inhibition of aptamer binding, % at 10 µM. 330,000 compounds, 0.59% hits;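 active = inhibition of aptamer binding above 40%, roughly 3 SD of noise, on plates passing a quality check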;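 note: median bead fluorescence of bound FAM aptamer so fluorescent compounds give negative values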
# Target sequence (P25098 whole entry, looked up): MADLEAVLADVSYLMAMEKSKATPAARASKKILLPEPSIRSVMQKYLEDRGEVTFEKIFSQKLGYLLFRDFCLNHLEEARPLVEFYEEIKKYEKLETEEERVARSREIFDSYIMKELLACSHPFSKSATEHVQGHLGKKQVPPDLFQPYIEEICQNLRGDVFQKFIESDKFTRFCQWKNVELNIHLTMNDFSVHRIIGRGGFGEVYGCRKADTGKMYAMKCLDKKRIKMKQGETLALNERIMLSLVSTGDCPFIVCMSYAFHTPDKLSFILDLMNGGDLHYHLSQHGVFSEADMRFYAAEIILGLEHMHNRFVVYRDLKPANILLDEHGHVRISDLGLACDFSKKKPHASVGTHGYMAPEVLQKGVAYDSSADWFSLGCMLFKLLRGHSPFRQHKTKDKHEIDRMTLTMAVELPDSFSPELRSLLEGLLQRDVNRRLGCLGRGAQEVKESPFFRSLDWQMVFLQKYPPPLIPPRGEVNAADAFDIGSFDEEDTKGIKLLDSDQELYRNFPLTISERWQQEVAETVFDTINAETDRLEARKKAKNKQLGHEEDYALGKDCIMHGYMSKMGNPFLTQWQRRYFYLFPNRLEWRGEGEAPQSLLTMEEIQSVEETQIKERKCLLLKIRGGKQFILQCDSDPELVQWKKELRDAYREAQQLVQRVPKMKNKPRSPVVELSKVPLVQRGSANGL
# CAL PDZ FP-1 = CAL PDZ peptide-binding inhibitors, primary screen, biochemical, fluorescence polarization, Cer-tagged CAL PDZ, HTS. 330,000 compounds, 0.02% hits. purified CAL PDZ, TMR-peptide fluorescence polarization, 1 h. AID 504414, 2011. inhibition, % at 20 µM;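 active = highest replicate inhibition of at least 40%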
#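 Material – purified CerCALP PDZ construct · Detection – FP readout, S and P plane fluorescence · Measure – percent inhibition from loss of millipolarization · Controls – unlabelled peptide for full inhibition, DMSO wells as neutral · Probe or stimulus – TMR-labelled reporter peptide T*-PRC34 bound in PDZ groove · Times – 1 h at RT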
# DDE Tn7 FP inh = inhibitors of Tn7 peptide binding to fibrin DD(E), primary screen, biochemical, fluorescence polarization, human fibrin, Tn7 probe; Fibrinogen beta chain (Homo sapiens), P02675; FP displacement of FITC-Tn7 peptide from fibrin DD(E); 0% = median of compound wells per plate; inhibition, % at 8.3 µM; 370,000 compounds, 0.13% hits; AID 720508, 2013;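 active = inhibition above the mean of compounds falling within the control limits plus 3 SD of them, cut at about 14% in these data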
#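 Assay system: human fibrin DD(E) protein / Input: 2 µM fibrin DD(E) / Benchmarks: high control of 10 µM Aha-Tn7 peptide / Measured by: fluorescence polarization of the labelled Tn7 tracer / Medium: Tris buffer with calcium and detergent, pH 7.8 / Timing: 10 min compound pre-incubation, 3 h probe incubation at room temperature / Repeats: one replicate per compound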
# ARNT-TACC3 inh = disruptors of ARNT/TACC3 protein interaction, primary screen, biochemical, AlphaScreen, single concentration; inhibition, % at 9.99 µM; 390,000 compounds, 0.66% hits; AID 623870, 2012; AlphaScreen His-ARNT PAS-B/GST-TACC3 binding, luminescence; TACC3 fragment carries E629A point mutation;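 active = mean inhibition of replicates at least 50% and at least half of replicates each reaching 50%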
# CAL PDZ FP-2 = untagged CAL PDZ binding inhibitors, primary screen, biochemical, fluorescence polarization, HTS; inhibition, % at 24.9 µM; Golgi-associated PDZ and coiled-coil motif-containing protein (Homo sapiens), Q9HD26; purified CAL PDZ, TMR-peptide fluorescence polarization, 1 h; AID 602252, 2012; 300,000 compounds, 0.92% hits;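 active = mean inhibition of at least 30% with at least half of replicates also reaching 30%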
# Tn6 DDE FP = inhibitors of Tn6 peptide binding to fibrin DD(E), primary screen, biochemical, fluorescence polarization, human fibrin, Tn6 probe; inhibition, % at 8.3 µM; AID 720509, 2013; 370,000 compounds, 0.21% hits; Fibrin DD(E) TRITC-Tn6 fluorescence polarization displacement;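 active = inhibition above a per-campaign cutoff: mean of compounds within control limits plus 3 SD, cut at about 15% in these data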
# Numbers stand for hits; i = inactive; nt = no result shown. Shown are actives, neighbours in structure and some others; about 1.8% of the full set was active somewhere.
SMILES,GRK2 aptamer HTS,CAL PDZ FP-1,DDE Tn7 FP inh,ARNT-TACC3 inh,CAL PDZ FP-2,Tn6 DDE FP
N#Cc1c(NCc2ccccc2)ccnc1Cl,nt,i,i,i,40.5,i
O=c1[nH]c(Nc2ccccc2Cl)cc2ccccc12,i,i,i,37,i,i
O=C(Nc1ccccc1N1CCCC1)c1ccco1,i,i,i,i,i,i
O=C(C[C@H]1CC[C@@H]2[C@H](COC[C@@H](O)CN2C(=O)c2ccccc2F)O1)NCc1ccccc1,nt,nt,nt,i,nt,nt
CNS(=O)(=O)c1cc(C(=O)O)ccc1OC,i,nt,i,i,i,i
O=C(NCc1csc(-c2cccs2)n1)C1CCCCC1,i,i,i,i,33,i
N/N=C(\c1ccccc1)c1cc(Br)ccc1N,i,nt,i,i,47.4,i
O=C(NC1CCCCC1)c1ccc(-c2cccc([N+](=O)[O-])c2)o1,i,i,i,i,i,i
Cc1ccc(S(=O)(=O)N2OC(c3ccccc3)C[C@H]2CC=C(c2ccccc2)c2ccccc2)cc1 (stereo not given in full),nt,nt,i,nt,nt,i
COc1cc(-c2cc(C(=O)Nc3ccc(O)cc3)c3ccccc3n2)cc(OC)c1OC,i,i,i,i,i,i
Nc1cc(=O)[nH]c(=O)n1CCCc1ccccc1,i,i,i,i,39,i
O=C(COC(=O)c1n[nH]c2ccccc12)NC(=O)NC1CCCCC1,i,nt,i,i,i,i
C[C@H]1CN([C@@H](C)CO)C(=O)c2cc(NS(C)(=O)=O)ccc2O[C@H]1CN(C)Cc1ccccc1,nt,nt,nt,i,nt,nt
Cc1nc2ccccc2n1CC(=O)N/N=C\c1ccccn1,i,i,i,40,i,i
O=C(Cc1c(C(=O)O)[nH]c2ccccc12)NCCN1CCN(c2cccc(Cl)c2)CC1,i,i,i,i,62,i
COc1ccc(CN(C)C(=O)C2CSC3(C)CCC(=O)N23)c(OC)c1 (stereo not given),nt,nt,i,nt,nt,i
Cc1ccc(NC(=O)CCC(=O)N/N=C/c2ccc(O)cc2O)cc1,i,i,i,71,i,i
Cc1cc(NC(=O)CCC(=O)N(Cc2ccco2)C(C(=O)NC2CCCCC2)c2ccccc2)no1 (stereo not given),i,i,i,i,39,i
CN1CCN(C(=O)C[C@H]2CC[C@@H]3[C@H](COC[C@H](O)CN3C(=O)Cc3ccccc3)O2)CC1,nt,nt,nt,i,nt,nt
COc1cccc(C(=O)N2C[C@@H]3[C@H](c4ccccc42)[C@@H](CO)N3C(=O)c2ccc(F)cc2)c1,nt,nt,nt,i,nt,nt
Cc1ccccc1C(=O)N[C@H](C(=O)N1CCC[C@H]1C(=O)NCCc1ccccc1Cl)C(C)C,nt,nt,i,nt,nt,i
COc1cc(OC)c2c(-c3ccccc3)cc(=O)oc2c1C(CCN1CCCC(C)C1)c1ccc(N(C)C)cc1 (stereo not given),i,i,i,45,i,i
COc1ccc(NC(=O)Nc2ccc3c(c2)C(=O)N([C@H](C)CO)C[C@@H](C)[C@@H](CN(C)C(=O)Nc2cccc4ccccc24)O3)cc1,nt,nt,nt,i,nt,nt
O=C(NC1CCN(C(=O)Nc2cccc(Cl)c2)CC1)c1ccco1,i,i,i,i,58,i
O=C(N/N=C/c1ccc(Sc2ccccn2)o1)c1cc2ccccc2cc1O,i,i,nt,i,nt,nt
SMILES,GRK2 aptamer HTS,CAL PDZ FP-1,DDE Tn7 FP inh,ARNT-TACC3 inh,CAL PDZ FP-2,Tn6 DDE FP
CN1CCN(CC(=O)Nc2ccccc2C(F)(F)F)CC1,i,i,i,i,i,i
O=C(Nc1cccc(-c2ccc(N3CCOCC3)nn2)c1)c1cccc(Cl)c1,nt,nt,i,nt,nt,i
Cc1ccc(N2CCN(C(=S)Nc3ccccc3)CC2)cc1,i,i,i,i,86,i
CN(C)CCCNC(=O)C[C@H]1CC[C@H]2[C@H](COc3ccc(NC(=O)C4CCC4)cc3C(=O)N2C)O1,nt,nt,nt,i,nt,nt
O=C(Nc1ccccc1)c1ccc2snnc2c1,i,i,i,i,78.4,i
O=C(N1CCN(Cc2ccc3c(c2)OCO3)CC1)C(Cl)(Cl)Cl,i,i,i,i,i,i
Cc1ccc(C2CC(c3cccs3)=NN2C(=O)CCl)cc1 (stereo not given),i,nt,i,i,91,i
O=C(NC1CCCCN(Cc2ccc(Cl)cc2)C1=O)c1ccc(F)c(F)c1 (stereo not given),nt,nt,i,nt,nt,i
CCC(C(=O)NCC1CCCO1)N(Cc1ccccc1)C(=O)CNS(=O)(=O)c1ccccc1 (stereo not given),i,i,i,i,i,i
C[C@@H]1CN([C@H](C)CO)S(=O)(=O)c2ccc(C#CC3(O)CCCC3)cc2O[C@@H]1CN(C)C(=O)Nc1ccc(F)cc1,nt,nt,nt,i,nt,nt
COc1cc(-n2ccnc2SC)c(Cl)cc1Cl,i,i,i,i,54,i
CCOC(=O)Cc1csc(NC(=O)/C=C/c2ccc(OC)cc2)n1,i,i,i,i,32,i
O=C(Nc1cccc(-c2nc3ncccc3o2)c1)c1sc2ccccc2c1Cl,i,i,i,i,nt,i
CC(C)(C)c1ccc(-c2nc(NCc3cccnc3)c3ccccc3n2)cc1,i,i,i,i,i,i
CCCCCC(=O)NC(=S)Nc1ccc2oc(=O)ccc2c1,i,i,i,i,86,i
O=c1cnnc(N/N=C/C2CC=CCC2)[nH]1 (stereo not given),i,i,i,65.1,i,i
Nn1cnnc1N/N=C/c1cc(Br)cc(Br)c1O,i,i,i,49,i,i
CC(=O)c1cccc(NC(=O)C(C)OC(=O)CCn2c(C)csc2=O)c1 (stereo not given),i,i,i,nt,62,i
C[C@@H]1CN([C@@H](C)CO)C(=O)c2cc(NC(=O)C3CCCCC3)ccc2O[C@@H](C)CCCCO[C@@H]1CN(C)C(=O)Nc1ccc2c(c1)OCO2,nt,nt,nt,i,nt,nt
CCN1CCCC1Cn1cnc2c([nH]c3cccc(Cl)c32)c1=O (stereo not given),i,i,i,i,i,i
COc1cc(Cl)ccc1OC1(C)CCN(Cc2cccc(OC)c2OC)C1 (stereo not given),nt,nt,i,nt,nt,i
COc1ccc(-c2cc(NC(=O)Cc3c[nH]c4ccccc34)ccc2Nc2cccnc2)c(OC)c1,nt,nt,i,nt,nt,i
NS(=O)(=O)c1ccc(NC(=O)COc2ccc(C(=O)c3ccc(F)cc3)cc2)cc1,i,i,i,i,i,24
COc1ccc(/C=C/C(=O)Nc2cccc(C(C)=O)c2)cc1,88.0,i,i,nt,i,i
